Experimental data: ChEMBL document CHEMBL3351277, “Discovery and structure-activity relationship studies of irreversible benzisothiazolinone-based inhibitors against Staphylococcus aureus sortase A transpeptidase” (Bioorg Med Chem, 2014)
In brackets after ≈: the same amount, converted by molar mass. Activity calls are given as the source filed them. The calls are words filed in the database; no cut-off is given here.

What was measured:
[1] = tested on: Staphylococcus epidermidis; assay: Antibacterial activity against Staphylococcus epidermidis ATCC 12228 after 24 hrs by broth dilution method; type: functional; conditions: ATCC 12228, 24 h
Method in brief: (§1)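 Broth microdilution, 0.1–500 µg/mL in Mueller Hinton broth for S. aureus and S. epidermidis and Luria Bertani broth for E. coli. Inoculum was log-phase culture at OD600 0.1, incubated 24 h at 37 °C, with growth read as A600. Triplicates, repeated three times.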

[2] = target: T1, Sortase A (Staphylococcus aureus, UniProt Q9S446); assay: Inhibition of Staphylococcus aureus sortase A using dabcyl-QALPETGEE-edans as substrate incubated for 1 hr prior to substrate addition measured at 1 min interval for 1 hr by FRET analysis
T1 sequence (Q9S446 whole entry): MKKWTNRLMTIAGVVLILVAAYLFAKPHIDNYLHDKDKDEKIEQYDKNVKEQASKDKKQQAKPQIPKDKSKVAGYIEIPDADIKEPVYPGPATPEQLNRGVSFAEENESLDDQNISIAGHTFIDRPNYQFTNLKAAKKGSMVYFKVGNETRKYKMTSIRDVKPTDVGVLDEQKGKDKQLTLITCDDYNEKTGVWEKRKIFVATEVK
Method in brief: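 Recombinant S. aureus SrtA catalytic domain (residues 1–59 deleted, C-terminal His6; E. coli BL21(DE3), Ni-NTA then gel filtration), 10 µM, preincubated 1 h at 37 °C with increasing inhibitor concentrations in 50 mM Tris-HCl pH 7.5, 5 mM CaCl2, 150 mM NaCl; then 20 µM substrate added. Fluorescence (ex 350/em 495 nm) read each minute for 1 h; progress curves constructed for IC50.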

[3] = tested on: Staphylococcus aureus; assay: Antibacterial activity against Staphylococcus aureus ATCC 25904 after 24 hrs by broth dilution method; type: functional; conditions: ATCC 25904, 24 h; method in brief: as §1
[4] = tested on: Escherichia coli; assay: Antibacterial activity against Escherichia coli ATCC 25922 after 24 hrs by broth dilution method; type: functional; conditions: ATCC 25922, 24 h; method in brief: as §1
[5] = Cytotoxicity against Swiss mouse NIH/3T3 cells after 48 hrs by MTT assay; type: cell-based; conditions: NIH3T3, 48 h
Method in brief: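 NIH 3T3 fibroblasts were seeded in DMEM with 10% FCS and rested 24 h, then exposed to graded compound concentrations for 48 h. Medium was replaced with phenol-red-free medium plus 1 mM MTT for 3 h, then 1% SDS–HCl was added for 4 h. A570 was read. IC50 was the 50% proliferation inhibition versus untreated control, from nonlinear dose–response regression.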

[6] = target: T2, Sortase A (Staphylococcus aureus) (UniProt Q9S446); assay: Irreversible binding affinity to Staphylococcus aureus sortase A by 15N-1H HSQC NMR spectroscopy
T2 sequence (whole entry): T1 sequence (Q9S446 whole entry)
Method in brief: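 2D 15N–1H HSQC used 15N-labelled SrtAΔN59-6His (E. coli BL21(DE3), M9 with 15N-ammonium) at 0.3 mM. Buffer was 20 mM sodium acetate, 50 mM NaCl, 10 mM CaCl2, pH 6.0, 6% D2O. Inhibitor (100 mM stock in DMSO-d6) was added stepwise with a spectrum after each addition. Reversibility was checked by HSQC after dialysis against NMR buffer (100-fold dilution).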

IC50 [2] | Structure (SMILES) | MIC [1] [µM] | IC50 ([2]; read-out: IC50) [µM] | MIC [3] [µM] | MIC [4] [µM] | IC50 [5] [µM] | Activity [6]
– | CC12CC3(C)CC(O)(C1)CC(NC(=O)CCn1sc4ccccc4c1=O)(C2)C3 | 40 (≈ 16 µg/mL) | 7.06 | 40 (≈ 16 µg/mL) | > 1250 | 7.52 | –
– | CC12CC3(C)CC(O)(C1)CC(NC(=O)CCn1sc4cccc(F)c4c1=O)(C2)C3 | 38.2 (≈ 16 µg/mL) | 3.96 | 38.2 (≈ 16 µg/mL) | > 1190 | 2.17 | –
Not Active | Cl.NC12CC3CC(CC(C3)C1)C2 [AMANTADINE HYDROCHLORIDE] | > 2660 | – | > 2660 | > 2660 | 2290 | –
Not Active | O=C(CN1Cc2ccccc2C1=O)NC12CC3CC(CC(C3)C1)C2 | > 1540 | – | > 1540 | > 1540 | 263 | –
– | O=C(CCn1sc2cccc(F)c2c1=O)NNC(=O)C12CC3CC(CC(C3)C1)C2 | 19.2 (≈ 8 µg/mL) | 3.39 | 38.3 (≈ 16 µg/mL) | > 1200 | 1.67 | –
– | CC12CC3CC(C)(C1)CC(NC(=O)Cn1sc4ccccc4c1=O)(C3)C2 | 43.2 (≈ 16 µg/mL) | 4.99 | 86.4 (≈ 32 µg/mL) | > 1350 | 4.09 | –
– | O=C(Cn1sc2ccccc2c1=O)NNC(=O)C12CC3CC(CC(C3)C1)C2 | 10.4 (≈ 4 µg/mL) | 3.8 | 41.5 (≈ 16 µg/mL) | > 1300 | 14.4 | –
– | O=C(CCn1sc2ccccc2c1=O)NC12CC3CC(CC(C3)C1)C2 | 5.61 (≈ 2 µg/mL) | 3.81 | 22.4 (≈ 8 µg/mL) | > 1400 | 5.95 | –
Not Active | COC(=O)C12CC3CC(CC(N)(C3)C1)C2.Cl | > 2030 | – | > 2030 | > 2030 | 2290 | –
– | C=CS(=O)(=O)c1ccccc1 [(ETHENYLSULFONYL)BENZENE] | > 2960 | – | > 2960 | > 2960 | 7.91 | –
– | CN(C)CCC(=O)c1ccc(Cl)c(Cl)c1 | 56.6 (≈ 13.9 µg/mL) | 16.9 | 113 (≈ 27.9 µg/mL) | > 1770 | 9.71 | –
– | O=C(CCn1sc2ccccc2c1=O)NNC(=O)C12CC3CC(CC(C3)C1)C2 | 10 (≈ 4 µg/mL) | 4.22 | 20 (≈ 8 µg/mL) | > 1250 | 12.2 | –
– | O=C(Cn1sc2ccccc2c1=O)NC12CC3CC(CC(C3)C1)C2 | 1.46 (≈ 0.5 µg/mL) | 6.11 | 2.92 (≈ 1 µg/mL) | > 1500 | 1.27 | Active
– | O=C(O)CCn1sc2ccccc2c1=O | 287 (≈ 64 µg/mL) | 12.8 | 287 (≈ 64 µg/mL) | 71.7 (≈ 16 µg/mL) | 21.8 | –
– | CC12CC3CC(C)(C1)CC(NC(=O)CCn1sc4cccc(F)c4c1=O)(C3)C2 | 2.48 (≈ 0.998 µg/mL) | 4.07 | 39.7 (≈ 16 µg/mL) | > 1240 | 9.89 | –
– | CC12CC3CC(C)(C1)CC(NC(=O)CCn1sc4ccccc4c1=O)(C3)C2 | 20.8 (≈ 8 µg/mL) | 4.62 | 20.8 (≈ 8 µg/mL) | > 1300 | 4.23 | –
– | O=C(CCn1sc2cccc(F)c2c1=O)NC12CC3CC(CC(O)(C3)C1)C2 | 164 (≈ 64 µg/mL) | 6.26 | 164 (≈ 64 µg/mL) | > 1280 | 1.34 | –
– | COC(=O)C12CC3CC(CC(NC(=O)CCn4sc5cccc(F)c5c4=O)(C3)C1)C2 | 18.5 (≈ 8 µg/mL) | 5.06 | 37 (≈ 16 µg/mL) | > 1160 | 8.02 | –
– | O=C(CCn1sc2ccccc2c1=O)NC12CC3CC(CC(O)(C3)C1)C2 | 85.9 (≈ 32 µg/mL) | 6.44 | 43 (≈ 16 µg/mL) | > 1340 | 7.13 | –
– | COC(=O)C12CC3CC(CC(NC(=O)CCn4sc5ccccc5c4=O)(C3)C1)C2 | 19.3 (≈ 8 µg/mL) | 5.08 | 38.6 (≈ 16 µg/mL) | > 1210 | 12.1 | –
– | CC12CC3(C)CC(O)(C1)CC(NC(=O)Cn1sc4ccccc4c1=O)(C2)C3 | 20.7 (≈ 8 µg/mL) | 3.87 | 20.7 (≈ 8 µg/mL) | > 1290 | 1.33 | –
– | O=C(CCn1sc2cccc(F)c2c1=O)NC12CC3CC(CC(C3)C1)C2 | 10.7 (≈ 4 µg/mL) | 4.01 | 85.5 (≈ 32 µg/mL) | > 1340 | 0.9 | –
